Sampled rows, rich in hits. Any-hit rate of the full collection: about 2.5%.
HTRA1 inhibitor: HTRA1 serine protease inhibitors, primary screen, biochemical, fluorescence polarization, HTS; Q92743; recombinant HTRA1, FP-rhodamine activity-based probe; inhibition, % at 5.96 µM; hit rate 0.5% among 340,000; AID 504803, 2011; in the data active = inhibition above about 36%;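 note: 0% = enzyme with DMSO and 100% = wells lacking enzyme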
TCR CD3 inh: inhibitors of human TCR-CD3 interaction, primary screen, biochemical, fluorescence, TAMRA-labeled TCR probe; T-cell receptor (TCR); hit rate 0.37% among 360,000; inhibition, % at 9.4 µM; AID 651800, 2012; in the data active = inhibition above about 19%;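 note: recombinant mutant TCR 2C K166C tagged with TAMRA read by polarization; 0% = receptor in buffer alone and 100% = receptor with positive control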
PRMT1 inh: PRMT1 methyltransferase inhibitors, primary screen, biochemical, fluorescence polarization; Protein arginine N-methyltransferase 1 (Homo sapiens), Q99873; hit rate 1.3% among 370,000; inhibition, % at 2.79 µM; AID 652257, 2013; recombinant PRMT1, activity-based probe fluorescence polarization;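 active = inhibition above about 21% made by adding two undisclosed values, limit read from the data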
SIAE inh: human SIAE inhibitors, primary screen, biochemical, fluorescence polarization, FP-Rh probe, 1536-well HTS. Sialate O-acetylesterase (Homo sapiens), Q9HAT2. inhibition, % at 9.66 µM. SIAE FP-Rh probe binding. hit rate 0.69% among 370,000. AID 1053197, 2014;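 active = inhibition above a cutoff: mean of compounds within the control limits plus 3 SD of those, cut at about 17% in these data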;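 note: 0% = plate median of compound wells and 100% = probe without SIAE protein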
mABHD4 FP: ABHD4 inhibitors, primary screen, biochemical, fluorescence polarization, mouse. purified mABHD4, FP-Rh probe fluorescence polarization. inhibition, % at 8.92 µM. hit rate 0.54% among 370,000. AID 720543, 2013;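 active = inhibition exceeding the mean over every tested compound plus 3 SD, cut at about 30% in these data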;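 note: 0% = plate median of compound wells and 100% = S159A mutant with DMSO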
Target sequence (Q8VD66 whole entry, looked up): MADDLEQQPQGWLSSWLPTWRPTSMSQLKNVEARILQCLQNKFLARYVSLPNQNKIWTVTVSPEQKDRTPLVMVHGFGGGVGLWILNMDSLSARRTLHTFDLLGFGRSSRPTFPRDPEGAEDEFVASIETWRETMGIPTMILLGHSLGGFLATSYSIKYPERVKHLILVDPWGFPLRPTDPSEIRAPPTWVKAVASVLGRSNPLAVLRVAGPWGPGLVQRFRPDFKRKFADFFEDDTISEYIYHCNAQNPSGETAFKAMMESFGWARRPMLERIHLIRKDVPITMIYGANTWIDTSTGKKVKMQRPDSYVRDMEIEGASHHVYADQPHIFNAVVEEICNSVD
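Test system: mABHD4 protein | Buffer or medium: HEPES pH 7.0 buffer, 150 mM NaCl, 0.01% Pluronic F-127 | Probe or stimulus: FP-Rh fluorescent activity-based probe, added after compound pre-incubation | Timing: Pre-incubation 45 min, probe exposure 60 min, at 25 °C | Technique: Fluorescence polarization, excitation 525 nm, emission 598 nm, BODIPY TMR filters | Repeats: Single well per compound (singlicate)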
PRMT1 inh conf: PRMT1 methyltransferase inhibitors, confirmation, biochemical, fluorescence polarization, triplicate; shares compounds with PRMT1 inh; recombinant His-PRMT1, activity-based probe fluorescence polarization; hit rate 42% among 3,300; AID 687036, 2013; inhibition, % at 2.79 µM;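 active = mean inhibition across replicates above the hit cutoff derived for the earlier primary screen, cut at about 22% in these data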
The depositor's hits bear a star; / = no result shown.

SMILES	HTRA1 inhibitor	TCR CD3 inh	PRMT1 inh	SIAE inh	mABHD4 FP	PRMT1 inh conf
COC(=O)C1CN(Cc2ccccc2)CCS(=O)(=O)N1Cc1ccc(C)cc1 (stereo unspecified)	/	/	3.7	1.6	-6.6	/
O=C(CCNC(=O)c1ccccc1Cl)NCC(c1ccc(F)cc1)N1CCOCC1 (stereo unspecified)	0.1	-2.2	-2.5	-4.7	7.0	/
CCn1c(=S)[nH]c2c(=O)n(C)c(=O)n(C)c21	6.4	4.6	14.7	6.4	2.4	/
CCCC1CCC2(CCCN2CCOC(=O)Nc2cccc(Cl)c2)CC1 (stereo unspecified)	/	/	-1.6	1.0	7.3	/
CN(C(=O)NC1CCCCC1)[C@H]1C[C@H]2c3[nH]c4ccccc4c3CCN2C(=O)[C@H]1CO	4.3	14.5	32.7*	-2.0	6.6	0.5
Cc1ccnc(NC(=S)N2CC3CN(c4cccc(C(F)(F)F)c4)CC3C2)c1 (stereo unspecified)	/	/	25.4*	-0.6	13.2	22.8*
Cc1oc(-c2ccc3c(c2)OCCO3)cc1C(=O)O	3.0	-7.7	42.3*	-2.0	-6.8	6.1
Cc1cccc(C(=O)Nc2nc3ncccn3c2-c2ccc(F)cc2)c1	/	/	-8.1	7.1	3.3	/
CC(C)Cn1c(SCC(=O)Nc2cccnc2Cl)nnc1-c1ccco1	7.7	2.1	1.5	-1.3	1.2	/
CCOC(=O)[C@]12CCCC=C1N(Cc1ccc(Cl)cc1Cl)C(=O)[C@H](CC(=O)NCc1ccc(C)o1)C2	/	4.7	2.0	-7.3	-11.8	/
CC(=O)NC1=NC(=O)/C(=C/c2cc(C)n(-c3cccc(C(=O)O)c3)c2C)S1	/	6.8	57.1*	-4.5	8.8	9.3
CCc1ccc(NC(=O)COC(=O)/C=C/c2ccco2)cc1	-5.7	-3.7	28.4*	-4.1	-8.8	-1.3
O=C(Nc1cccnc1)NC1CCCCC1	3.1	-6.8	-5.2	-1.5	2.4	/
c1ccc(Nc2cccc(Nc3ccccc3)n2)cc1	10.7	-8.6	36.9*	-3.8	19.3	41.8*
COc1ccc(C=NNC(=O)Cc2cc(=O)[nH][nH]2)c(OC)c1	/	/	2.4	3.2	7.4	/
CC(=O)Nc1ccc2c(=O)n(-c3ccccc3)sc2c1	-1.5	4.2	86.0*	7.9	3.3	90.9*
Cc1c(Cl)cccc1NC(CC(=O)c1ccccc1)C(=O)O (stereo unspecified)	7.7	6.1	34.8*	-10.9	5.9	10.4
C=CCn1c(-c2ccccc2)nc(=S)c2c1CC(C)(C)OC2	3.4	-1.8	4.4	0.0	3.9	/
Cc1cc(C)nc(Sc2nc(Cl)nc(N(c3ccccc3)c3ccccc3)n2)n1	1.3	-6.5	58.9*	2.1	-16.1	9.9
CC1=C(C)CS(=O)N(S(=O)(=O)c2ccccc2)C1 (stereo unspecified)	-4.7	5.0	20.4	-6.8	-3.7	/
Cc1cc(C)cc(NC(=S)NCc2cccn2C)c1	-3.7	/	/	/	/	/
CC[n+]1c(/C=C2\C=C(C)CC(C)(C)C2)sc2ccccc21	5.5	3.1	43.5*	-2.7	14.0	15.7
Cc1ccc(C)c(S(=O)(=O)Nc2ccc3scnc3c2)c1	-3.2	8.8	35.0*	-0.5	-2.9	6.9
Cc1ccc(P(=O)(CO)c2ccc(C)cc2)cc1	7.4	-5.8	1.1	0.9	3.1	/
O=C(CCc1ccccc1)NN1C(=O)C2C3C=CC(O3)C2C1=O (stereo unspecified)	8.7	-7.8	56.7*	0.8	-0.2	1.5
SMILES	HTRA1 inhibitor	TCR CD3 inh	PRMT1 inh	SIAE inh	mABHD4 FP	PRMT1 inh conf
CC(C)CN(C(=O)C1COc2ccccc2O1)c1c(N)n(CC(C)C)c(=O)[nH]c1=O (stereo unspecified)	-1.3	2.6	1.6	-2.8	4.0	/
COc1ccc2c(c1)CC/C(=C\c1ccc(C)o1)C2=O	-6.6	-4.3	38.5*	2.5	15.5	-5.7
CC1(C(=O)NS(=O)(=O)c2cccc(Cl)c2)CCN1C(=O)C1(c2ccc(Cl)cc2)CCC1 (stereo unspecified)	/	-2.9	0.2	-7.9	-2.3	/
Cc1nnc(SCC(=O)Nc2sc3c(c2C(N)=O)CCC(C)C3)[nH]c1=O (stereo unspecified)	9.9	2.5	25.9*	-8.0	8.5	51.0*
COc1cc(Br)cc(/C=N/NC(=O)Cc2ccccc2)c1O	18.7	-1.3	0.7	12.0	6.5	/
COc1ccc(NC(=O)Nc2ccc(OCc3ccccc3)cc2)cn1	-3.2	3.1	25.7*	5.1	7.8	11.5
CCOC(=O)[C@]12CCC=C1N(Cc1ccc(Cl)cc1Cl)C(=O)[C@H](CC(=O)NCc1ccc(C)o1)C2	/	-3.4	35.2*	-4.5	-10.0	-3.1
Cc1ccc(NC(=S)N2CCSC2c2cccs2)cc1 (stereo unspecified)	2.1	0.0	59.5*	-2.3	-1.4	10.2
Cc1ccccc1/[N+]([O-])=C/c1cccs1	6.9	6.7	5.7	0.8	3.2	/
Cc1ccc(-c2nc3ccccn3c2Nc2ccccc2)o1	3.3	-5.5	49.2*	6.9	13.8	-0.3
CCC(C)C(=O)Nc1nnc(CCc2ccccc2)s1 (stereo unspecified)	-4.7	-5.1	-3.2	-0.5	-8.6	/
O=C(NC(=S)NC1CCSC1=O)c1ccccc1 (stereo unspecified)	-5.2	3.1	30.1*	3.9	0.3	8.8
Cc1ccc(Nc2n[nH]c(=S)s2)c(C)c1	-4.1	1.0	35.4*	8.7	7.7	35.8*
Cc1ccc(S(=O)(=O)c2nc(-c3ccco3)oc2SC(C)C)cc1	-20.8	3.9	4.0	-1.6	2.7	/
CCc1c(O)nc(SCC(=O)Nc2nc3ccccc3s2)n(C2CCCCC2)c1=O	0.4	2.4	45.3*	-4.5	-6.6	49.8*
COc1ccccc1NS(=O)(=O)c1cc(NC(=O)COc2ccccc2F)ccc1N1CCOCC1	-38.8	-8.9	16.8	-40.4	-34.2	/
CCC[C@H](CN[C@@H](CNC)[C@H](C)CC)NCCc1cc(C(F)(F)F)cc(C(F)(F)F)c1	4.2	1.3	-2.0	9.3	27.0	/
O=[N+]([O-])c1ccc(SN2CCCCC2)c([N+](=O)[O-])c1	/	-10.6	7.0	1.3	2.2	/
Nc1cccn2c(-c3ccc(Cl)cc3)cnc12	19.2	2.1	41.7*	1.5	17.8	-0.6
COc1ccc(-c2noc(C3CCCN(C(=O)Nc4ccc(C)c(F)c4)C3)n2)cc1 (stereo unspecified)	/	/	4.3	-8.8	-22.4	/
CCOc1ccc2nc3sc(C(=O)N4CCOCC4)c(N)c3cc2c1	-0.1	-6.2	28.2*	1.2	3.5	2.8
Cc1cccc(C)c1Nc1n[nH]c(=S)s1	1.4	5.7	31.9*	11.3	0.5	8.0
Cc1cc2nnn(-c3nnc(-c4ccccc4)c4ccccc34)c2cc1C	-5.3	-2.4	-1.5	-8.9	0.2	/
